Activity calls are given as the source filed them. The calls are words filed in the database; no cut-off is given here.
Key:
[1] = tested on: Pichia kudriavzevii (Candida krusei); assay: Antifungal activity against fluconazole-resistant Candida krusei CAKR8 assessed as reduction in microbial growth after 24 hrs by resazurin staining based spectrofluorometric method; conditions: CAKR8, 24 h
[2] = tested on: Pichia kudriavzevii (Candida krusei); assay: Antifungal activity against fluconazole-resistant Candida krusei CAKR7 assessed as reduction in microbial growth after 24 hrs by resazurin staining based spectrofluorometric method; conditions: CAKR7, 24 h
Scedosporium apiospermum = assay: Antifungal activity against Scedosporium apiospermum SCAP1 assessed as reduction in microbial growth […] by broth microdilution method; format: functional
Aspergillus fumigatus [3] = assay: Antifungal activity against Aspergillus fumigatus ASFU77 assessed as reduction in microbial growth after 48 hrs by resazurin staining based spectrofluorometric method; format: functional
Summary of the method: (§1)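 A. fumigatus conidia counted by microscope and inoculated at 10^4 cells mL⁻¹ in RPMI 1640 with 0.165 M MOPS, 2% glucose and antibiotics. Drugs were dissolved in DMSO (fluconazole in water), then diluted in medium. Plates ran 48 h at 37 °C, then resazurin for 20 h, read by fluorescence at ex 550/em 590 nm. MIC is 80% growth inhibition by linear regression; triplicate, mean±SD.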

Aspergillus fumigatus [4] = assay: Antifungal activity against Aspergillus fumigatus ASFU7 assessed as reduction in microbial growth after 48 hrs by resazurin staining based spectrofluorometric method; format: functional
Summary of the method: as §1

Rhizopus arrhizus [5] = assay: Antifungal activity against Rhizopus oryzae RHPOR2 assessed as reduction in microbial growth after 24 hrs by broth microdilution method; format: functional
Summary of the method: (§2)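 CLSI M38 broth microdilution in RPMI 1640 buffered to pH 7.0 with MOPS. Drugs were diluted in DMSO then medium; final range 0.032-16 mg/L. Conidia or sporangiospores came from 7-day potato dextrose agar cultures; diluted (2×) inocula were 0.9×10^4–4.7×10^4 CFU/mL. Incubation at 35 °C, read at 48 h except Zygomycetes at 24 h. MIC read visually as lowest concentration preventing 100% growth; duplicate.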

Rhizopus arrhizus [6] = assay: Antifungal activity against Rhizopus oryzae RHPOR1 assessed as reduction in microbial growth after 24 hrs by broth microdilution method; format: functional
Summary of the method: as §2

Fusarium sp. = assay: Antifungal activity against Fusarium sp. assessed as reduction in microbial growth […] by broth microdilution method; format: functional
Mucor circinelloides = assay: Antifungal activity against Mucor circinelloides MURI1 assessed as reduction in microbial growth after 24 hrs by broth microdilution method; format: functional
Summary of the method: as §2

Aspergillus fumigatus [7] = assay: Antifungal activity against Aspergillus fumigatus ASFU76 assessed as reduction in microbial growth after 48 hrs by resazurin staining based spectrofluorometric method; format: functional
Summary of the method: as §1

Candida albicans [8] = assay: Antifungal activity against fluconazole-resistant Candida albicans DSY735 over expression of CDR1/CDR2 assessed as reduction in microbial growth after 24 hrs by resazurin staining based spectrofluorometric method; format: functional
Summary of the method: (§3)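 Broth microdilution in RPMI 1640 with 0.165 M MOPS, 2% glucose and antibiotics; yeast inoculum at 10³ cells mL⁻¹ final. Compounds were dissolved in DMSO (fluconazole in water) and diluted in medium, then incubated 24 h at 37 °C. Viability was read by resazurin fluorescence (ex 550/em 590 nm) after 4 h. MIC was taken as 50% growth inhibition, by linear regression; triplicate experiments.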

Candida albicans [9] = assay: Antifungal activity against fluconazole-resistant Candida albicans DSY292 harboring Erg1l G464S/R467K/Y132 mutant assessed as reduction in microbial growth after 24 hrs by resazurin staining based spectrofluorometric method; format: functional
Summary of the method: as §3

Nakaseomyces glabratus = assay: Antifungal activity against fluconazole-sensitive Candida glabrata CAGL2 assessed as reduction in microbial growth after 24 hrs by resazurin staining based spectrofluorometric method; format: functional
Summary of the method: (§4)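 Yeasts in RPMI 1640 with 0.165 M MOPS, 2% glucose and antibiotics, final 10³ cells mL⁻¹. Drugs in DMSO (fluconazole in water) were diluted in medium. Plates ran 24 h at 37 °C, then resazurin for 4 h, fluorescence ex 550/em 590 nm. MIC is 50% growth inhibition by linear regression; triplicate, mean±SD.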

Candida albicans [10] = assay: Antifungal activity against fluconazole-susceptible Candida albicans CAAL93 assessed as reduction in microbial growth after 24 hrs by resazurin staining based spectrofluorometric method; format: functional
Summary of the method: as §4

Candida albicans [11] = assay: Inhibition of sterol biosynthesis in Candida albicans CAAL93 assessed as ergosterol level at 10 ng/ml after 18 hrs by GC-MS analysis (reference value: 89.7%); format: functional; parameters: scale not given: the % may be the effect or the level left
Summary of the method: (§5)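 C. albicans CAAL93 blastospores were grown 18 h at 35 °C with stirring in 50 mL Sabouraud broth, with drug added before incubation. Cells were pelleted and saponified in ethanolic KOH at 80 °C for 60 min, and sterols extracted with hexane. Analysis by GC-MS (EI 70 eV, splitless injection at 250 °C, helium carrier); sterols identified by fragmentation pattern.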

Candida albicans [12] = assay: Inhibition of sterol biosynthesis in Candida albicans CAAL93 assessed as zymosterol level at 10 ng/ml after 18 hrs by GC-MS analysis (reference value: 1.6%); format: functional; parameters: scale not given: the % may be the effect or the level left
Summary of the method: as §5

Candida albicans [13] = assay: Inhibition of sterol biosynthesis in Candida albicans CAAL93 assessed as episterol level at 10 ng/ml after 18 hrs by GC-MS analysis (reference value: 2%); format: functional; parameters: scale not given: the % may be the effect or the level left
Summary of the method: as §5

Candida albicans [14] = assay: Inhibition of sterol biosynthesis in Candida albicans CAAL93 assessed as eburicol level at 10 ng/ml after 18 hrs by GC-MS analysis relative to control; format: functional; parameters: scale not given: the % may be the effect or the level left
Summary of the method: as §5

Candida albicans [15] = assay: Inhibition of sterol biosynthesis in Candida albicans CAAL93 assessed as ergostadienol level at 10 ng/ml after 18 hrs by GC-MS analysis (reference value: 1.6%); format: functional; parameters: scale not given: the % may be the effect or the level left
Summary of the method: as §5

Candida albicans [16] = assay: Antifungal activity against Candida albicans DSY292 harboring Erg1l G464S/R467K/Y132 mutant infected in Swiss mouse assessed as survival at 15 mg/kg, po after 5 days; format: functional, organism-based; conditions: time 5.0 day
Summary of the method: (§6)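 Swiss mice (~25 g) immunosuppressed with prednisolone 30 mg/kg s.c. one day before challenge; day 0 i.v. infection with C. albicans blastoconidia (5.10⁶ yeast/mL, 100 µL). Oral dosing 1 h post-infection, once daily for 5 days, 10 mg/kg (CAAL93) or 15 mg/kg (DSY292), vehicle 40% DMSO/25% Tween80/35% olive oil. Mice given 50% grapefruit juice ad libitum. Survival followed 14 days (log-rank Mantel-Cox).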

Candida albicans [17] = assay: Antifungal activity against Candida albicans CAAL93 infected in Swiss mouse assessed as survival at 10 mg/kg, po after 14 days relative to control; format: functional; conditions: 336 h, time 14 day
Summary of the method: as §6

Candida albicans [18] = assay: Inhibition of sterol biosynthesis in Candida albicans CAAL93 assessed as 14alpha-methylfecosterol level at 10 ng/ml after 18 hrs by GC-MS analysis relative to control; format: functional; parameters: scale not given: the % may be the effect or the level left
Summary of the method: as §5

Candida albicans [19] = assay: Inhibition of sterol biosynthesis in Candida albicans CAAL93 assessed as other sterols level at 10 ng/ml after 18 hrs by GC-MS analysis (Rvb < 1%); format: functional; parameters: scale not given: the % may be the effect or the level left
Summary of the method: as §5

Candida albicans [20] = assay: Inhibition of sterol biosynthesis in Candida albicans CAAL93 assessed as fecosterol level at 10 ng/ml after 18 hrs by GC-MS analysis relative to control; format: functional; parameters: scale not given: the % may be the effect or the level left
Summary of the method: as §5

Candida albicans [21] = assay: Inhibition of sterol biosynthesis in Candida albicans CAAL93 assessed as lanosterol level at 10 ng/ml after 18 hrs by GC-MS analysis (reference value: 1.6%); format: functional; parameters: scale not given: the % may be the effect or the level left
Summary of the method: as §5

Candida albicans [22] = assay: Antifungal activity against Candida albicans CAAL93 infected in Swiss mouse assessed as reduction in kidney fungal burden at 10 mg/kg, po after 14 days; format: functional, organism-based; conditions: time 14.0 day
Candida albicans [23] = assay: Antifungal activity against Candida albicans DSY292 harboring Erg1l G464S/R467K/Y132 mutant infected in Swiss mouse assessed as survival at 15 mg/kg, po after 8 days; format: functional, organism-based; conditions: time 8.0 day
Summary of the method: as §6

## C[C@@H](n1ncc2cc(-c3ccccc3)cn2c1=O)[C@](O)(Cn1cncn1)c1ccc(F)cc1F
[1]
  MIC: 0.014 µg/mL
[2]
  MIC: 0.013 µg/mL

## CCC(C)n1ncn(-c2ccc(N3CCN(c4ccc(OCC5COC(Cn6cncn6)(c6ccc(Cl)cc6Cl)O5)cc4)CC3)cc2)c1=O (configuration not stated) [ITRACONAZOLE]
Scedosporium apiospermum
  MIC: 0.5 µg/mL
Aspergillus fumigatus [3]
  MIC: > 100 µg/mL
Aspergillus fumigatus [4]
  MIC: 0.5 µg/mL
Rhizopus arrhizus [5]
  MIC: 1.12 µg/mL
Rhizopus arrhizus [6]
  MIC: 0.19 µg/mL
Fusarium sp.
  MIC: > 16 µg/mL
Mucor circinelloides
  MIC: 0.19 µg/mL

## C[C@@H](n1ncc2cccn2c1=O)[C@](O)(Cn1cncn1)c1ccc(F)cc1F
[1]
  MIC: 1.15 µg/mL
Scedosporium apiospermum
  MIC: > 16 µg/mL
Rhizopus arrhizus [5]
  MIC: 8 µg/mL
[2]
  MIC: 0.625 µg/mL
Rhizopus arrhizus [6]
  MIC: 4 µg/mL
Fusarium sp.
  MIC: > 16 µg/mL
Mucor circinelloides
  MIC: 16 µg/mL

## C[C@@H](n1ncc2cc(-c3ccc(C#N)cc3)cn2c1=O)[C@](O)(Cn1cncn1)c1ccc(F)cc1F
[1]
  MIC: 0.101 µg/mL
Scedosporium apiospermum
  MIC: > 16 µg/mL
Aspergillus fumigatus [3]
  MIC: > 100 µg/mL
Aspergillus fumigatus [4]
  MIC: > 100 µg/mL
Rhizopus arrhizus [5]
  MIC: 0.25 µg/mL
Aspergillus fumigatus [7]
  MIC: > 100 µg/mL
[2]
  MIC: 0.058 µg/mL
Rhizopus arrhizus [6]
  MIC: 0.125 µg/mL
Fusarium sp.
  MIC: 10 µg/mL
Mucor circinelloides
  MIC: 0.75 µg/mL

## C[C@@H](n1ncc2cc(Br)cn2c1=O)[C@](O)(Cn1cncn1)c1ccc(F)cc1F
[1]
  MIC: 0.076 µg/mL
Scedosporium apiospermum
  MIC: 4 µg/mL
Candida albicans [8]
  MIC: 0.14 µg/mL
Aspergillus fumigatus [3]
  MIC: 6.74 µg/mL
Candida albicans [9]
  MIC: 0.155 µg/mL
Aspergillus fumigatus [4]
  MIC: 6.66 µg/mL
Rhizopus arrhizus [5]
  MIC: 8 µg/mL
Nakaseomyces glabratus
  MIC: 0.014 µg/mL
[2]
  MIC: 0.251 µg/mL
Rhizopus arrhizus [6]
  MIC: 4 µg/mL
Fusarium sp.
  MIC: > 16 µg/mL
Candida albicans [10]
  MIC: 0.002 µg/mL
Mucor circinelloides
  MIC: 8 µg/mL

## OC(Cn1cncn1)(Cn1cncn1)c1ccc(F)cc1F [FLUCONAZOLE]
[1]
  MIC: > 10 µg/mL
Candida albicans [11]
  Activity: 57.8%
Candida albicans [12]
  Activity: 2.8%
Candida albicans [13]
  Activity: 8.8%
Candida albicans [14]
  Activity: 2.2%
Candida albicans [15]
  Activity: 3.2%
[2]
  MIC: > 3 µg/mL
Candida albicans [16]
  Survival: inactive
Candida albicans [17]
  survival at 10 mg/kg: 100%
Candida albicans [18]
  Activity: 2%
Candida albicans [19]
  Activity: 7.3%
Candida albicans [20]
  Activity: 2.8%
Candida albicans [21]
  Activity: 13.1%
Candida albicans [22]
  Activity: Active

## CC[C@@H]([C@H](C)O)n1ncn(-c2ccc(N3CCN(c4ccc(OC[C@@H]5CO[C@@](Cn6cncn6)(c6ccc(F)cc6F)C5)cc4)CC3)cc2)c1=O [POSACONAZOLE]
Scedosporium apiospermum
  MIC: 1.25 µg/mL
Rhizopus arrhizus [5]
  MIC: 0.5 µg/mL
Rhizopus arrhizus [6]
  MIC: 0.19 µg/mL
Fusarium sp.
  MIC: > 8 µg/mL
Mucor circinelloides
  MIC: 0.19 µg/mL

## C[C@@H](c1ncncc1F)[C@](O)(Cn1cncn1)c1ccc(F)cc1F [VORICONAZOLE]
[1]
  MIC: 0.24 µg/mL
Scedosporium apiospermum
  MIC: 0.5 µg/mL
Rhizopus arrhizus [5]
  MIC: 8 µg/mL
Candida albicans [23]
  Survival: inactive
[2]
  MIC: 0.817 µg/mL
Fusarium sp.
  MIC: 6 µg/mL
Mucor circinelloides
  MIC: > 8 µg/mL

## C[C@@H](n1ncc2cc(-c3ccc([N+](=O)[O-])cc3)cn2c1=O)[C@](O)(Cn1cncn1)c1ccc(F)cc1F
[1]
  MIC: 0.039 µg/mL
Scedosporium apiospermum
  MIC: > 16 µg/mL
Rhizopus arrhizus [5]
  MIC: 0.25 µg/mL
[2]
  MIC: 0.066 µg/mL
Rhizopus arrhizus [6]
  MIC: 0.0625 µg/mL
Fusarium sp.
  MIC: 12 µg/mL
Mucor circinelloides
  MIC: 0.25 µg/mL

## C[C@@H]1[C@H](O)[C@@H](C)/C=C/C=C/C=C/C=C/C=C/C=C/C=C/[C@H](O[C@@H]2O[C@H](C)[C@@H](O)[C@H](N)[C@@H]2O)C[C@@H]2O[C@](O)(C[C@@H](O)C[C@@H](O)[C@H](O)CC[C@@H](O)C[C@@H](O)CC(=O)O[C@H]1C)C[C@H](O)[C@H]2C(=O)O [AMPHOTERICIN B]
Scedosporium apiospermum
  MIC: > 8 µg/mL
Rhizopus arrhizus [5]
  MIC: 0.5 µg/mL
Rhizopus arrhizus [6]
  MIC: 0.19 µg/mL
Fusarium sp.
  MIC: 12 µg/mL
Mucor circinelloides
  MIC: 0.19 µg/mL
